# Measurements: ChEMBL document CHEMBL1154391, “Novel thienopyrimidine and thiazolopyrimidine kinase inhibitors with activity against Tie-2 in vitro and in vivo” (Bioorg Med Chem Lett, 2009)
# Active and inactive are the calls of the source. The calls are words filed in the database; no cut-off is given here.
# Columns and labels:
# [1] = Aqueous solubility at pH 7
# Angiopoietin-1 receptor [2] = molecular target: T1, Angiopoietin-1 receptor (Homo sapiens, UniProt Q02763); experiment: Inhibition of Tie-2 phosphorylation by cell based assay
# [3] = Cmax in rat at 1 mg/kg, po; assay type: ADME, organism-based; design: dose 1 mg/kg, route oral; conditions: in vivo
# [4] = (§1) Protein binding in rat plasma; assay type: ADME, cell-free; conditions: read-out: PPB (converted)
# [5] = Bioavailability in rat at 2 mg/kg, iv and 5 mg/kg, po; assay type: ADME, organism-based; conditions: in vivo
# [6] = Half life in rat at 5 mg/kg, po; assay type: ADME, organism-based; design: dose 5 mg/kg, route oral; conditions: in vivo
# [7] = Volume of distribution at steady state in rat at 2 mg/kg, iv and 5 mg/kg, po; assay type: ADME, organism-based; conditions: in vivo, read-out: Vdss
# [8] = Clearance in rat at 2 mg/kg, iv and 5 mg/kg, po; assay type: ADME, organism-based; conditions: in vivo
# Angiopoietin-1 receptor [9] = molecular target: T1, Angiopoietin-1 receptor; experiment: Inhibition of Tie-2
# [10] = molecular target: Vascular endothelial growth factor receptor 2 (Homo sapiens) (UniProt P35968); experiment: Inhibition of FLt
# [11] = molecular target: Vascular endothelial growth factor receptor 1 (Homo sapiens) (UniProt P17948); experiment: Inhibition of Flt-1
# Rattus norvegicus [12] = experiment: Hypotensive activity in rat assessed as reversal of angiopoietin-1-induced reduction in blood pressure at 20 mg/kg, iv; assay type: functional, organism-based; design: dose 20 mg/kg
# Outline: (§2)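 Male Alderley Park rats anaesthetised with α-chloralose iv, maintained with thiopentone ip. Carotid artery cannulated for blood pressure recording by pressure transducer. Jugular vein cannulated for bolus VEGF or Ang-1 in 0.85% NaCl. Ang-1 was baculovirus/insect-cell expressed, 40–60 µg per batch, adjusted to give a 10–20 mmHg fall. Compound or vehicle given iv (25% w/v hydroxypropyl-β-cyclodextrin, Sorensen phosphate pH 5.5).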
# Rattus norvegicus [13] = experiment: Hypotensive activity in rat assessed as VEGF-induced reduction in blood pressure at 20 mg/kg, iv; assay type: functional, organism-based; design: dose 20 mg/kg; outline: as §2
# Plasma = experiment: as §1; assay type: ADME, cell-free
# [14] = Lipophilicity, log D of the compound; conditions: octanol/water
# T1 sequence (Q02763 whole entry): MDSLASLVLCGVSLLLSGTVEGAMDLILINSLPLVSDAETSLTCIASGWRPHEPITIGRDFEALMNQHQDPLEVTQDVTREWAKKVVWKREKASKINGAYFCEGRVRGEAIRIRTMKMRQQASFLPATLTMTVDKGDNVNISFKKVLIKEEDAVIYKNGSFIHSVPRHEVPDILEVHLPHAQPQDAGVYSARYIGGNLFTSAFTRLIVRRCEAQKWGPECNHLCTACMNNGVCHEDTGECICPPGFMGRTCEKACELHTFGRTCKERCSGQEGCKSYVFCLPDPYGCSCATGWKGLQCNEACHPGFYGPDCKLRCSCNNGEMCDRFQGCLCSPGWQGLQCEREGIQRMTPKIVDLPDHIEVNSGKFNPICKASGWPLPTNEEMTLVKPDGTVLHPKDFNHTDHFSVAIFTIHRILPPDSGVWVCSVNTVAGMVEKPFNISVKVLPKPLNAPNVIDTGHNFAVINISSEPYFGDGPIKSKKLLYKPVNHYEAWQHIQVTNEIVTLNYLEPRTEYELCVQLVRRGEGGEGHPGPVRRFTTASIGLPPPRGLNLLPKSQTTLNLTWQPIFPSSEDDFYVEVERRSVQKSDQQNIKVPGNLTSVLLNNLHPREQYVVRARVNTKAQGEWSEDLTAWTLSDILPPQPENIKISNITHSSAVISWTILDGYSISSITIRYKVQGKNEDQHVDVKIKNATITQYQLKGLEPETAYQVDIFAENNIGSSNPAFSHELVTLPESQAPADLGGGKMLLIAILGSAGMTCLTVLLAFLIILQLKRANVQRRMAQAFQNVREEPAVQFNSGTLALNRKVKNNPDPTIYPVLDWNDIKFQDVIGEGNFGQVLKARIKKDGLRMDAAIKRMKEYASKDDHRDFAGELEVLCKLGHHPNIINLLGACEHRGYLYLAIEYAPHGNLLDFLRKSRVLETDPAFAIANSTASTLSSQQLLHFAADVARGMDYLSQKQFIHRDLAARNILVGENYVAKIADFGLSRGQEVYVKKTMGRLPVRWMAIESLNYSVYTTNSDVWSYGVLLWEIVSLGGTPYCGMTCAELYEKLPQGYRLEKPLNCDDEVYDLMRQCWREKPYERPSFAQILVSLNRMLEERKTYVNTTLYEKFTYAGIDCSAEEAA
# Sequence of Vascular endothelial growth factor receptor 1 (Homo sapiens) (P17948 whole entry, looked up): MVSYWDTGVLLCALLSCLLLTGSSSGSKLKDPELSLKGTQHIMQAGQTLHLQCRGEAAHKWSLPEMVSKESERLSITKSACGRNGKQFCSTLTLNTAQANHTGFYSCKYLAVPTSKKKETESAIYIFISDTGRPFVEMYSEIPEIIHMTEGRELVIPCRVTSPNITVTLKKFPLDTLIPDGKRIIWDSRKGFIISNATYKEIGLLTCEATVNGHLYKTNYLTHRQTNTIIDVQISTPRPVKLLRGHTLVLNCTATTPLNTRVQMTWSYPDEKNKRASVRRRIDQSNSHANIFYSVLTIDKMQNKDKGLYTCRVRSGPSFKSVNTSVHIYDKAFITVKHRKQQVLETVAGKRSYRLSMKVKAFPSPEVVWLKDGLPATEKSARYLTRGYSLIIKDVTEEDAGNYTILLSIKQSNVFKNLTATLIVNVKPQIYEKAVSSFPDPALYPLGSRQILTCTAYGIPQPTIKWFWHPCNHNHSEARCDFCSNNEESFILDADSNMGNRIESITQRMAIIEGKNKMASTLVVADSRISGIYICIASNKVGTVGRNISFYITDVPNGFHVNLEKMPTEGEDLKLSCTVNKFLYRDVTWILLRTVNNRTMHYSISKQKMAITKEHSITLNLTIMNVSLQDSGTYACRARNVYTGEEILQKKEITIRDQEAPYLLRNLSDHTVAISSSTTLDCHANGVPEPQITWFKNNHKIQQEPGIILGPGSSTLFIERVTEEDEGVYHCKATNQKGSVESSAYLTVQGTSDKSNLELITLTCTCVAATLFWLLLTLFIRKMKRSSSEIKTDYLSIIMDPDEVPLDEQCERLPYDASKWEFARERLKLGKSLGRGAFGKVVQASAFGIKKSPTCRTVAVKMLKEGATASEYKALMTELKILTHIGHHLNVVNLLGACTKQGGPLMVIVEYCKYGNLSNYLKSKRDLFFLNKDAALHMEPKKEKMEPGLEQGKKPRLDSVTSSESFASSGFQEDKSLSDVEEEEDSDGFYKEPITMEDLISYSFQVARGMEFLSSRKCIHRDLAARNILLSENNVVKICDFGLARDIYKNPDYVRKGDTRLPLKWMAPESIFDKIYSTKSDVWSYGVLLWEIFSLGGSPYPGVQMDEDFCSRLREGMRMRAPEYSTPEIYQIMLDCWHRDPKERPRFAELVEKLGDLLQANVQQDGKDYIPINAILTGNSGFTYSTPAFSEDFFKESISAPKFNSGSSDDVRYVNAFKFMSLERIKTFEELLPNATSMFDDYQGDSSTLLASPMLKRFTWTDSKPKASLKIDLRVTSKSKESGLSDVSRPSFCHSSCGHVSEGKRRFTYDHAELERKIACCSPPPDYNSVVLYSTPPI
smiles,measurement,setting,value
CCn1cnc(-c2ccccc2)c1-c1nc2c(N)ncnc2s1,solubility,[1],171 µM
same,IC50,Angiopoietin-1 receptor [2],3000 nM
Cn1cnc(-c2cccc(NC(=O)Nc3cc(C(F)(F)F)ccc3F)c2)c1-c1cc2c(N)ncnc2s1,IC50,Angiopoietin-1 receptor [2],70 nM
Cc1cc(NC(=O)Nc2cccc(-c3ncn(C)c3-c3cc4c(N)ncnc4s3)c2)on1,IC50,Angiopoietin-1 receptor [2],340 nM
same,Cmax,[3],9 nM
Cc1ccc(Sc2cccc(-c3ncn(C)c3-c3cc4c(N)ncnc4s3)c2)cc1,IC50,Angiopoietin-1 receptor [2],1400 nM
Cn1cnc(-c2ccccc2)c1-c1cc2c(N)ncnc2s1,fraction unbound,[4],0.045
same,IC50,Angiopoietin-1 receptor [2],1800 nM
same,bioavailability,[5],> 100%
same,half-life,[6],1.8 h
same,Vd,[7],1.4 L/kg
same,clearance,[8],39 mL/min/kg
same,IC50,Angiopoietin-1 receptor [9],34000 nM
same,IC50,[10],22000 nM
same,IC50,[11],10000 nM
Cn1cnc(-c2cccc(NC(=O)Nc3ccccc3)c2)c1-c1cc2c(N)ncnc2s1,IC50,Angiopoietin-1 receptor [2],1400 nM
Nc1ncnc2sc(-c3c(-c4ccccc4)ncn3C[C@H]3CCCO3)nc12,fraction unbound,[4],0.2
same,IC50,Angiopoietin-1 receptor [2],370 nM
Nc1ncnc2sc(-c3c(-c4ccccc4)ncn3Cc3ccccc3N3CCOCC3)nc12,fraction unbound,[4],0.058
same,IC50,Angiopoietin-1 receptor [2],440 nM
same,Activity,Rattus norvegicus [12],Active
same,Activity,Rattus norvegicus [13],inactive
CC(C)Cn1cnc(-c2ccccc2)c1-c1nc2c(N)ncnc2s1,fraction unbound,[4],0.059
same,solubility,[1],70 µM
same,IC50,Angiopoietin-1 receptor [2],490 nM
Nc1ncnc2sc(-c3c(-c4ccccc4)ncn3CC3CCCCC3)nc12,fraction unbound,[4],0.016
Cn1cnc(-c2ccccc2)c1-c1nc2c(N)ncnc2s1,fraction unbound,[4],0.052
same,PPB,Plasma,94.6%
same,solubility,[1],160 µM
same,bioavailability,[5],> 100%
same,half-life,[6],1.6 h
same,Vd,[7],1.2 L/kg
same,clearance,[8],30.1 mL/min/kg
same,IC50,Angiopoietin-1 receptor [9],20000 nM
same,logD,[14],2.7
